# Ends that are not written are not given here.
# Legend:
# [1] = system: L292 cells, HCT cells, A594 cells, Hep-G2 cells, and HSC cells; assay: Cytotoxicity of Rq and Rq/PTX on other cell types; assay type: cell-based; settings: 24 hours incubation with 1,000 μM Rq; Figure S2
# HeLa cells [2] = assay: Cytotoxicity of CPP; assay type: cell-based, Human; settings: MTT, 3 and 24 hours incubation, up to 1,000 μM
# Method in brief: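 HeLa cells seeded at 5×10^3/well and grown 24 h. Exposed to peptide at 50–1,000 μM for 3 h, washed twice with PBS, then given fresh medium for 24 h. A parallel arm used 100 and 1,000 μM for 24 h. Viability by MTT (3 h, DMSO solubilisation, OD492), expressed as percent of untreated cells.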
# HeLa cells [3] = assay: Cellular uptake and distribution by fluorescence / confocal microscopy; assay type: cell-based, Human; settings: 10 and 100 μM, 30 minutes, 37°C, serum-free medium
# Method in brief: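 HeLa cells (4×10^4) on coverslips, 24 h, then FITC-labelled peptide or FITC alone at 10 or 100 μM in serum-free medium, 37°C for 30 min. Washed twice in PBS with heparin to strip surface-bound peptide, fixed in 4% PFA. For widefield imaging, nuclei were DAPI-stained; for intracellular distribution, cells were imaged by confocal microscopy immediately after fixation.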
# [4] = In vivo plasma concentration and bio-distribution of PTX; set-up: species or system BALB/c mice; settings: mice, HPLC
# Method in brief: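 Female BALB/c mice (4–6 weeks, 18–22 g) carried subcutaneous HeLa xenografts (5×10^6 cells) grown to ~50 mm3. Filtered formulations (100 μL) were dosed daily via tail vein for 2 weeks. Blood and organs (lung, liver, kidney, heart, spleen) were saline-washed, weighed and stored at −20°C. Plasma and homogenates were methanol-precipitated and spun at 12,000 rpm for 10 min; PTX was quantified by C18 HPLC at 227 nm.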
# HeLa cells [5] = settings: after 20 hours of incubation with 1 μM (0.854 μg/mL) PTX; cited from earlier work
compound,measurement,setting,value
RRRRQWWQW [Rq],cell viability of other cell types after incubation with Rq,[1],no significant decrease in the cell viability
same,cell viability after incubation with Rq,HeLa cells [2],Nearly all the cells were viable
fluorescein isothiocyanate [FITC],green fluorescence in cells (fluorescence microscopy),HeLa cells [3],no fluorescence was observed
"CC(=O)O[C@H]1C(=O)[C@@]2(C)[C@H]([C@H](OC(=O)c3ccccc3)[C@]3(O)C[C@H](OC(=O)[C@H](O)[C@@H](NC(=O)c4ccccc4)c4ccccc4)C(C)=C1C3(C)C)[C@]1(OC(C)=O)CO[C@@H]1C[C@@H]2O [PTX, paclitaxel]",PTX level in tissues (organs),"[4]; after 2 weeks of daily tail vein treatment, tissue homogenate","accumulated in liver, kidney, and heart"
same,drop in the PTX concentration in plasma,"[4]; tail vein injection, 30 minutes versus 24 hours after injection",sharply decreased
same,intracellular PTX concentration,HeLa cells [5],0.206 mg/mL

# Source: paper PMC5626417 (International Journal of Nanomedicine, 2017)
